Here are results for five compounds from ChEMBL document CHEMBL1139506, “Effect on K(ATP) channel activation properties and tissue selectivity of the nature of the substituent in the 7- and the 3-position of 4H-1,2,4-benzothiadiazine 1,1-dioxides” (J Med Chem, 2005).

Structures are written as SMILES.

The species named for data set [1] is Rattus norvegicus. Put plainly: Effect on insulin secretion from rat pancreatic islets at 1 uM concentration (n=20). Format: functional. The essentials:
(§1)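 Islets isolated by collagenase from fed Wistar rats (180-220 g); groups of 10 preincubated 30 min, 37 °C, in bicarbonate salt medium with 2.8 mM glucose, 0.5% dialyzed albumin, O2/CO2 95:5. Then incubated 90 min, 37 °C, with 16.7 mM glucose plus drug. Insulin measured by radioimmunoassay against rat insulin standard; expressed as % of drug-free 16.7 mM glucose control; mean ± SEM (n).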

For data set [2], the species on record is Rattus norvegicus. Put plainly: Effect on insulin secretion from rat pancreatic islets at 10 uM concentration (n=24). Format: functional. The essentials: as §1
Data set [3] is described as follows: Ionization constant was determined. Format: physicochemical. The essentials: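 Ionization constant found by UV spectroscopy in aqueous buffers spanning pH 5 to 12; pKa calculated with the Debye-Hückel equation at the absorbance maximum of the basic form.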
The species named for data set [4] is Rattus norvegicus. Briefly: Concentration giving 50% relaxation of the 30 mM KCl-induced contraction of rat aortic rings (n=5). It counts as functional. Conditions: Aorta, read-out: ED50 (the source's name). The essentials: (§2)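 Endothelium-denuded transverse aortic rings (3-4 mm) from fed Wistar rats (180-200 g); isometric tension by force transducer. After 60 min equilibration, contracted with 30 mM KCl; at stable tension, drug added cumulatively until maximal relaxation or up to 0.3 mM. Relaxation expressed as % of KCl contraction; ED50 (50% inhibition of KCl plateau) from dose curves; mean ± SEM (n).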

The species entered for data set [5] is Rattus norvegicus. Briefly: Concentration required for 50% inhibition of insulin release in rat pancreatic B-cells. It counts as functional, cell-based.
The species entered for data set [6] is Rattus norvegicus. Briefly: ED50/IC50 ratio was determined. It counts as functional.
Data set [7] is filed under the species Rattus norvegicus. Put plainly: Effect on insulin secretion from rat pancreatic islets at 50 uM concentration (n=12). It counts as functional. The gist of the method: as §1
Data set [8] is filed under the species Rattus norvegicus. Put plainly: Concentration giving 50% relaxation of the 30 mM KCl-induced contraction of rat aortic rings (n=6). It counts as functional. Conditions: Aorta, read-out: ED50 (the source's name). The essentials: as §2
The species entered for data set [9] is Rattus norvegicus. Briefly: Effect on insulin secretion from rat pancreatic islets at 10 uM concentration (n=32). Format: functional.
The species entered for data set [10] is Rattus norvegicus. Put plainly: Effect on insulin secretion from rat pancreatic islets at 50 uM concentration (n=35). It counts as functional.
For data set [11], the species on record is Rattus norvegicus. Put plainly: Effect on insulin secretion from rat pancreatic islets at 1 uM concentration (n=31). Format: functional.
Data set [12] is filed under the species Rattus norvegicus. Put plainly: Effect on insulin secretion from rat pancreatic islets at 50 uM concentration (n=20). It counts as functional. The gist of the method: as §1
The species entered for data set [13] is Rattus norvegicus. Put plainly: Effect on insulin secretion from rat pancreatic islets at 10 uM concentration (n=22). Format: functional. The essentials:
as §1

Data set [14] is filed under the species Rattus norvegicus. Briefly: Concentration giving 50% relaxation of the 30 mM KCl-induced contraction of rat aortic rings (n=8). Conditions: Rattus norvegicus, Aorta; read-out: ED50 (the source's name). Format: functional, Aorta. The essentials: as §2
The species named for data set [15] is Rattus norvegicus. Put plainly: Effect on insulin secretion from rat pancreatic islets at 1 uM concentration (n=14). Format: functional. The essentials: as §1
The species entered for data set [16] is Rattus norvegicus. Briefly: Effect on insulin secretion from rat pancreatic islets at 50 uM concentration (n=13). It counts as functional. The gist of the method:
as §1

For data set [17], the species on record is Rattus norvegicus. Briefly: Effect on insulin secretion from rat pancreatic islets at 10 uM concentration (n=13). It counts as functional. The essentials: as §1
The species entered for data set [18] is Rattus norvegicus. Put plainly: Effect on insulin secretion from rat pancreatic islets at 1 uM concentration (n=15). Format: functional. The essentials:
as §1

The species entered for data set [19] is Rattus norvegicus. Put plainly: Concentration required for relaxation of the 30 mM KCl-induced contraction of rat aortic rings (n=4). Format: functional. Conditions: Aorta, read-out: ED50 (the source's name). The essentials:
as §2

For data set [20], the species on record is Rattus norvegicus. Briefly: Effect on insulin secretion from rat pancreatic islets at 10 uM concentration (n=15). It counts as functional. The gist of the method: as §1
The species named for data set [21] is Rattus norvegicus. Put plainly: Effect on insulin secretion from rat pancreatic islets at 50 uM concentration (n=9). Format: functional. The essentials: as §1

Consider `COc1ccc2c(c1)S(=O)(=O)NC(NC(C)C)=N2`, for which the Residual insulin release was found to be 67.6% in the data set listed under Rattus norvegicus [1], 8.5% in the data set filed under Rattus norvegicus [2] and 4.4% in the data set filed under Rattus norvegicus [7]. Also, the pKa in data set [3] turned out to be 10.1. For the same compound, the EC50 in the data set listed under Rattus norvegicus [4] amounted to 274 µM. In addition, in the data set listed under Rattus norvegicus [5], the IC50 worked out at 3.7 µM. The Ratio in the data set filed under Rattus norvegicus [6] was determined as 74.

Regarding `CC(C)NC1=NS(=O)(=O)c2cc(Cl)ccc2N1`, the EC50 in the data set listed under Rattus norvegicus [8] came to 36.3 µM. Besides, the Residual insulin release is 4.9% in the data set filed under Rattus norvegicus [9], 5.7% in the data set listed under Rattus norvegicus [10] and 36.2% in the data set listed under Rattus norvegicus [11]. This compound also showed an IC50 in the data set listed under Rattus norvegicus [5] of 0.7 µM. In the data set filed under Rattus norvegicus [6], the Ratio was 52.

On to `COC(=O)c1ccc2c(c1)S(=O)(=O)NC(NC(C)C)=N2`, for which the Residual insulin release was determined as 94.3% in the data set listed under Rattus norvegicus [12] and 95.7% in the data set listed under Rattus norvegicus [13]. Moreover, the EC50 in the data set listed under Rattus norvegicus [14] is greater than 200 µM.

On to `CC(C)NC1=NS(=O)(=O)c2cc(C(F)(F)F)ccc2N1`, for which the pKa in [3] was determined as 8.96. Further, in the data set filed under Rattus norvegicus [8], the EC50 came out at 13.1 µM. The same compound yielded an IC50 in the data set listed under Rattus norvegicus [5] of 1.7 µM. The Residual insulin release in the data set filed under Rattus norvegicus [15] was found to be 71.5%; in the data set listed under Rattus norvegicus [16] it was 7.1%; in the data set listed under Rattus norvegicus [17] it was 7.4%. Further, the Ratio in the data set filed under Rattus norvegicus [6] stood at 7.7.

On to `CCC(C)NC1=NS(=O)(=O)c2cc(OC)ccc2N1` (centres undefined), for which the Residual insulin release is 92.4% in the data set listed under Rattus norvegicus [18], 23.4% in the data set filed under Rattus norvegicus [20] and 8.5% in the data set filed under Rattus norvegicus [21]. Besides, the EC50 in the data set listed under Rattus norvegicus [19] is 17.5 µM. Further, in the data set listed under Rattus norvegicus [5], half-maximal inhibition (IC50) required 4 µM. Further, the Ratio in the data set listed under Rattus norvegicus [6] worked out at 4.4.

As usually defined, the pKa is the negative logarithm of the acid dissociation constant. The IC50 is the concentration that gives 50% inhibition.
